Assay results reported in ChEMBL document CHEMBL4145676, “Mathematical and Structural Characterization of Strong Nonadditive Structure-Activity Relationship Caused by Protein Conformational Changes” (J Med Chem, 2018).

Assay: Inhibition of GST tagged PDE2 (unknown origin) assessed as reduction in FAM-cAMP hydrolysis pre-incubated for 5 mins before FAM-cAMP addition and measured after 30 mins by IMAP assay
Design: species or system Homo sapiens
Summary of the method: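 Compound added from 1 mM DMSO stock, 5 min at rt. FAM-cAMP then added at 200 nM final, 30 min at rt. Stopped with IMAP Tb binding reagent, 1 h at rt. Plate reader read-out gives pIC50, run in quadruplicate.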
`Cc1nc2ccc(C(=O)NCC(C)C)cc2n2c(-c3ccccc3Cl)nnc12` gave a pIC50 of 9.52. `Cc1nc2ccc(C(=O)NC(C)(C)C)cc2n2c(-c3cc(OC(C)C)ccc3Cl)nnc12` showed a pIC50 of 8.3. Compound `Cc1nc2ccc(C(=O)NC(C)(C)C)cc2n2c(-c3cc(OCC(C)C)ccc3Cl)nnc12` has a pIC50 of 8.75. With `Cc1nc2ccc(C(=O)NCC(C)C)cc2n2c(-c3cc(OC(C)C)ccc3Cl)nnc12` the pIC50 was 8.93. Compound `Cc1nc2ccc(C(=O)NC34CC5CC(CC(C5)C3)C4)cc2n2c(-c3ccccc3Cl)nnc12` has a pIC50 of 9.77. Work on `CNC(=O)c1ccc2nc(C)c3nnc(-c4cc(OCC(C)C)ccc4Cl)n3c2c1` yielded a pIC50 of 9.61. With `Cc1nc2ccc(C(=O)NCC(C)C)cc2n2c(-c3cc(OCC(C)C)ccc3Cl)nnc12` the pIC50 was 9.29. With `Cc1nc2ccc(C(=O)NC(C)(C)C)cc2n2c(-c3ccccc3Cl)nnc12` the pIC50 was 9.47. `COc1ccc(Cl)c(-c2nnc3c(C)nc4ccc(C(=O)NCC(C)C)cc4n23)c1` gave a pIC50 of 9.42. `Cc1nc2ccc(C(=O)NCC(C)C)cc2n2c(-c3cc(F)ccc3Cl)nnc12` gave a pIC50 of 9.37. `Cc1nc2ccc(C(=O)NC(C)C)cc2n2c(-c3cc(OC(C)C)ccc3Cl)nnc12` gave a pIC50 of 8.99. For `CNC(=O)c1ccc2nc(C)c3nnc(-c4cc(OC(C)(C)C)ccc4Cl)n3c2c1`, the pIC50 was 9.16. Work on `Cc1nc2ccc(C(=O)NCC(C)C)cc2n2c(-c3cc(OC(C)(C)C)ccc3Cl)nnc12` yielded a pIC50 of 8.88. Work on `COc1ccc(Cl)c(-c2nnc3c(C)nc4ccc(C(=O)NC(C)C)cc4n23)c1` yielded a pIC50 of 8.96. Compound `CNC(=O)c1ccc2nc(C)c3nnc(-c4cc(OC(C)C)ccc4Cl)n3c2c1` has a pIC50 of 9.16. Compound `Cc1nc2ccc(C(=O)NC34CC5CC(CC(C5)C3)C4)cc2n2c(-c3cc(F)ccc3Cl)nnc12` has a pIC50 of 9.58. In the case of `Cc1nc2ccc(C(=O)NC(C)C)cc2n2c(-c3cc(OCC(C)C)ccc3Cl)nnc12`, the pIC50 is reported as 9.46. Work on `Cc1nc2ccc(C(=O)NC(C)C)cc2n2c(-c3cc(F)ccc3Cl)nnc12` yielded a pIC50 of 9.17. `Cc1nc2ccc(C(=O)NC(C)(C)C)cc2n2c(-c3cc(OC(C)(C)C)ccc3Cl)nnc12` gave a pIC50 of 8.35. `Cc1nc2ccc(C(=O)NC(C)C)cc2n2c(-c3ccccc3Cl)nnc12` gave a pIC50 of 9.57. For `COc1ccc(Cl)c(-c2nnc3c(C)nc4ccc(C(=O)NC56CC7CC(CC(C7)C5)C6)cc4n23)c1`, the pIC50 was 9.49. In the case of `Cc1nc2ccc(C(=O)NC34CC5CC(CC(C5)C3)C4)cc2n2c(-c3cc(OC(C)C)ccc3Cl)nnc12`, the pIC50 is reported as 7.94. `Cc1nc2ccc(C(=O)NC34CC5CC(CC(C5)C3)C4)cc2n2c(-c3cc(OC(C)(C)C)ccc3Cl)nnc12` showed a pIC50 of 7.58. Work on `CNC(=O)c1ccc2nc(C)c3nnc(-c4ccccc4Cl)n3c2c1` yielded a pIC50 of 8.55. Work on `Cc1nc2ccc(C(=O)NC34CC5CC(CC(C5)C3)C4)cc2n2c(-c3cc(OCC(C)C)ccc3Cl)nnc12` yielded a pIC50 of 7.74. `CNC(=O)c1ccc2nc(C)c3nnc(-c4cc(F)ccc4Cl)n3c2c1` showed a pIC50 of 8.69. Compound `CNC(=O)c1ccc2nc(C)c3nnc(-c4cc(OC)ccc4Cl)n3c2c1` has a pIC50 of 8.74. In the case of `Cc1nc2ccc(C(=O)NC(C)(C)C)cc2n2c(-c3cc(F)ccc3Cl)nnc12`, the pIC50 is reported as 9.3. In the case of `Cc1nc2ccc(C(=O)NC(C)C)cc2n2c(-c3cc(OC(C)(C)C)ccc3Cl)nnc12`, the pIC50 is reported as 9.1. Compound `COc1ccc(Cl)c(-c2nnc3c(C)nc4ccc(C(=O)NC(C)(C)C)cc4n23)c1` has a pIC50 of 9.
